High-throughput results from PubChem.
KCNK9 inh – inhibitors of human KCNK9 two-pore domain potassium channel | B-score at 10 µM | actives 1.2% (n = 310,000) | HEK293 KCNK9, FluxOR thallium flux fluorescence; active compounds read low;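 active means ratio B-score over 3 SD below the library mean, with starting fluorescence within 5 SD of its mean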;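 further: negative B-score means less thallium flux so channel inhibition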
hERG protect – compounds protecting human hERG from proarrhythmic drug block; CHO-hERG, FluxOR thallium flux, dofetilide IC70 present; activation (rescue from dofetilide block), less the hit threshold, % at 10 µM; actives 0.51% (n = 310,000); Q12809;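 active means activation above the mean of controls blocked by dofetilide plus 5 SD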;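 further: thallium influx through hERG after potassium depolarization seen as dye fluorescence rise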
KCNQ1 block – inhibitors of human KCNQ1 potassium channel. actives 1.3% (n = 310,000). CHO-K1 KCNQ1, FluxOR thallium flux fluorescence; active compounds read high. B-score at 10 µM. AID 2642. P51787;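 active means compounds whose thallium flux B-score, printed positive for inhibition, exceeds three library SD while starting fluorescence stays within three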;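 further: channel opened by potassium depolarization with thallium stimulus after 20 min compound exposure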
KCNQ1 act – potentiates or activates the human KCNQ1 potassium channel; P51787; CHO-K1 KCNQ1, thallium flux FluxOR fluorescence; active compounds read high; B-score at 10 µM; actives 0.35% (n = 310,000);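 active means fluorescence ratio B-score, a plate-corrected score, at least three library SD, with initial intensity B-score within 5 SD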
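assay system = KCNQ1-transfected CHO-K1 cells | medium = assay buffer with matched DMSO | probe or stimulus = depolarizing K+/Tl+ stimulus, K2SO4 and Tl2SO4 each 12.5 mM in 5x stock | dosing = single dose | incubation = dye 90 min, compound 20 min, room temperature | detection = kinetic FluxOR fluorescence, 10 s baseline plus 110 s post-stimulus | evaluation = ratio B score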
KCNK3 block – human KCNK3 channel inhibition, primary screen; O14649; B-score at 10 µM; CHO-KCNK3 thallium flux, FluxOR fluorescence; active compounds read low; actives 0.84% (n = 340,000); AID 602410;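 active means B-score under library mean minus 4 SD, starting fluorescence ratio at most library mean plus 5 SD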;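 further: more negative B-score means stronger inhibition of thallium flux through KCNK3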
KCNK9 inh conf – human KCNK9 inhibitor confirmation; AID 492992; shares compounds with KCNK9 inh; inhibition, % at 10 µM; HEK293 KCNK9 cells, FluxOR thallium flux fluorescence; actives 43% (n = 4,900);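 active means thallium signal inhibited by more than 5 SD of the compound-free buffer control wells, on both duplicate plates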;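 further: 0% = assay buffer control wells without compound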
Kir2-1 spec – mouse Kir2.1 off-target activity of KCNK9 modulators; shares compounds with KCNK9 inh; Kir2.1 cells, FluxOR thallium flux fluorescence; inhibition, % at 10 µM; actives 4% (n = 4,900); AID 492993;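 active means thallium signal drop more than 5 SD beyond the mean of the no-compound control wells, seen in both duplicate plates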;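 further: signal is fluorescence rise after thallium addition divided by baseline fluorescence; plate controls were assay buffer only for no effect and full block by chlorpromazine control for full effect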
Target sequence (P35561 whole entry, looked up): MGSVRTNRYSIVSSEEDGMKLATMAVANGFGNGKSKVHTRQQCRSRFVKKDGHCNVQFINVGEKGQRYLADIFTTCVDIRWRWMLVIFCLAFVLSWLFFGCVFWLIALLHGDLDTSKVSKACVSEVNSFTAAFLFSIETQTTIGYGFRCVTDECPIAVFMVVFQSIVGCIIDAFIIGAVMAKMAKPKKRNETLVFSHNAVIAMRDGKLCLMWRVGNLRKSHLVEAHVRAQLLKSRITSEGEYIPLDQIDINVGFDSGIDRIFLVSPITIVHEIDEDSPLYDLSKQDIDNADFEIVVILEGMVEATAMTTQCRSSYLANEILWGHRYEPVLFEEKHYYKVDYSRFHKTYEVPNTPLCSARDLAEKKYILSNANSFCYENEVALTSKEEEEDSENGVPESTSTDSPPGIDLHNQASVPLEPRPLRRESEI
KCNK9 uninduced – second counter-screen for KCNK9 modulators: effect in non-induced cells; shares compounds with KCNK9 inh; non-induced KCNK9-HEK293, FluxOR thallium flux; inhibition, % at 10 µM; actives 40% (n = 4,900);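 active means thallium signal drop beyond 5 SD of the untreated control mean, on both duplicate plates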;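 further: plate controls were buffer only IC0 wells for no effect and SID17386958 at its maximal inhibitory level for full effect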
* hit, by the source's call; i = inactive; nt = no result given. The list is not random: actives were taken first. Their share in the collection is about 3.1%.

SMILES | KCNK9 inh | hERG protect | KCNQ1 block | KCNQ1 act | KCNK3 block | KCNK9 inh conf | Kir2-1 spec | KCNK9 uninduced
CCOC(=O)C1(CC2CC2)CCN(Cc2ccc3cccc(F)c3n2)CC1 | i | -6 | i | i | i | i | i | i
CCc1nc(NC(=O)c2sc(C)nc2C)sc1C(=O)OC | i | -4 | i | i | i | nt | nt | nt
O=C(COC(=O)c1ccc(Cl)c(S(=O)(=O)N2CCCCCC2)c1)Nc1ccccc1 | i | -6 | i | i | i | i | i | i
COc1cc(OC)c(C2CC(=O)N3CN(C)CSC3=C2C#N)cc1OC (configuration not stated) | i | -4 | i | i | i | nt | nt | nt
CCc1nn(-c2cc(Cl)ccc2OC)c2c1C(=O)CCC2 | i | -10 | i | i | i | nt | nt | nt
O=C(CSc1nnc(SCc2ccccc2)s1)N/N=C/C=C\c1ccco1 | i | -5 | i | i | i | nt | nt | nt
COc1ccccc1N1C(C)=CC(=C(C#N)c2nc3ccccc3s2)C=C1C | -8.4* | -10 | i | i | i | 37%* | i | 70%*
O=C(COC(=O)c1nc(Cl)c(Cl)c(Cl)c1Cl)NCc1ccccc1 | nt | nt | nt | nt | i | nt | nt | nt
CCCc1cc(C(=O)OCC(=O)N(CCC)c2c(N)n(Cc3ccccc3)c(=O)[nH]c2=O)sc1C | i | -15 | i | i | i | nt | nt | nt
N#Cc1c(SCC(=O)O)nc(N2CCCCC2)c2c1CCCC2 | i | -4 | i | i | i | nt | nt | nt
Nc1c(C(=O)NCc2ccccc2)nnn1Cc1ccccc1 | i | -9 | i | i | i | nt | nt | nt
O=C(CN1C(=O)S/C(=C\c2cccc(Cl)c2)C1=O)NCCCn1ccnc1 | i | -18 | i | i | i | i | i | i
Cc1cc(OCc2cc(C(=O)N(C)CCOc3ccccc3)no2)cc(C)c1Cl | i | -6 | i | i | i | i | i | i
O=C(/C=C/c1ccccc1)c1cc(Br)ccc(=O)c1O | i | 12* | i | 22* | i | i | i | i
Cc1ccc([N+](=O)[O-])c(OCCN2CCC(Cc3ccccc3)CC2)c1 | i | -29 | i | i | i | i | i | i
Cc1ccc(CSCCNC(=O)CCSc2ccccc2)cc1 | i | -9 | i | i | i | nt | nt | nt
CCOc1ccc(/C=C2\SC(=S)N(CCC(=O)Nc3ccc(C(=O)O)cc3)C2=O)cc1 | i | -9 | i | i | i | nt | nt | nt
CCN(CC)S(=O)(=O)c1ccc(N2CCOCC2)c(NC(=O)CC23CC4CC(CC(Br)(C4)C2)C3)c1 | i | -1 | i | i | i | i | i | i
CCCCc1ccc(-c2ccc(Br)cc2)nc1 | i | -6 | i | i | i | i | i | i
COc1ccc(OCC(=O)Nc2c3c(nn2C(C)(C)C)CSC3)cc1 | -14* | -14 | i | i | i | 57%* | i | 24%*
COc1cccc(NC(=O)[C@H](C)NC(=O)N2CCn3c2nc2ccccc23)c1 | i | -10 | i | i | i | nt | nt | nt
CC(Oc1ccc(-c2ccccc2)cc1)C(=O)N/N=C/c1cccnc1 (configuration not stated) | i | -5 | i | i | i | nt | nt | nt
COC(CN(C)C(=O)c1cn(C)c2ccc(S(=O)(=O)N(C)C3CCCCC3)cc2c1=O)OC | i | -8 | i | i | i | nt | nt | nt
CCCCN(C(=O)CSCC(=O)Nc1ccc(OC)cc1)c1c(N)n(Cc2ccccc2)c(=O)[nH]c1=O | i | -11 | i | i | i | nt | nt | nt
